According to ChEMBL document CHEMBL4028818, “Tricyclic 4,4-dimethyl-3,4-dihydrochromeno[3,4-d]imidazole derivatives as microsomal prostaglandin E2 synthase-1 (mPGES-1) inhibitors: SAR and in vivo efficacy in hyperalgesia pain model” (Bioorg Med Chem Lett, 2017):

Tests used:
[1] = Metabolic stability in human liver microsomes assessed as parent compound remaining at 1 uM after 60 mins in presence of NADPH by LC/MS/MS analysis; type: ADME, microsome; details: read-out: Stability
In short: (§1)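 Compound at 1.0 µM was incubated with liver microsomes (1.0 mg/mL protein) at 37 °C for 60 min. Samples were analysed by LC/MS/MS as % parent remaining. Run in triplicate.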

[2] = molecular target: Cytochrome P450 2C19 (Homo sapiens, UniProt P33261); assay: Inhibition of CYP2C19 in human liver microsomes at 1 uM measured after 40 mins in presence of NADPH by LC/MS/MS analysis; type: ADME
In short: (§2)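 CYP isoforms 1A2, 2D6, 3A4, 2C9 and 2C19 were tested at 1 and 10 µM. Results are % inhibition compared with a no-inhibitor control, run in triplicate.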

[3] = Metabolic stability in rat liver microsomes assessed as parent compound remaining at 1 uM after 60 mins in presence of NADPH by LC/MS/MS analysis; type: ADME, microsome; details: read-out: Stability; in short: as §1
[4] = molecular target: Cytochrome P450 3A4 (Homo sapiens, UniProt P08684); assay: Inhibition of CYP3A4 in human liver microsomes at 1 uM measured after 20 mins in presence of NADPH by LC/MS/MS analysis; type: ADME; in short: as §2
[5] = Clearance in Sprague-Dawley rat at 5 mg/kg, iv administered as single bolus dose; type: ADME, organism-based; details: in vivo
In short: (§3)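 Male Sprague-Dawley rats were dosed i.v. in a vehicle of 20% NMP + 20% ethanol + 60% PEG 200. T1/2, CL and Vz were derived. Values are mean ± SD, n = 3.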

[6] = molecular target: Cytochrome P450 2D6 (Homo sapiens, UniProt P10635); assay: Inhibition of CYP2D6 in human liver microsomes at 1 uM measured after 20 mins in presence of NADPH by LC/MS/MS analysis; type: ADME; in short: as §2
[7] = Oral bioavailability in Sprague-Dawley rat at 10 mg/kg; type: ADME, organism-based; details: in vivo
In short: (§4)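 Male Sprague-Dawley rats were dosed orally as a 0.5% methylcellulose suspension. Cmax, AUC0-24, Tmax, T1/2 and %F were determined. Values are mean ± SD, n = 3.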

[8] = molecular target: Cytochrome P450 2C9 (Homo sapiens, UniProt P11712); assay: Inhibition of CYP2C9 in human liver microsomes at 1 uM measured after 20 mins in presence of NADPH by LC/MS/MS analysis; type: ADME; in short: as §2
[9] = molecular target: T1, Prostaglandin E synthase (Homo sapiens, UniProt O14684); assay: Inhibition of mPGES-1 in human A549 cells assessed as decrease in IL1beta induced PGE2 release preincubated for 30 mins followed by IL-1beta addition after 16 to 20 hrs by HTRF method; type: cell-based
T1 sequence (O14684 whole entry): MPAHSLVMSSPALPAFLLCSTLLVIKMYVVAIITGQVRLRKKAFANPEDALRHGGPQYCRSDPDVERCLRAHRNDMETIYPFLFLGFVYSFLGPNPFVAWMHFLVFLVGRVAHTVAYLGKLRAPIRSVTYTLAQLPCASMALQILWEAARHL

[10] = AUC (0 to 24 hrs) in Sprague-Dawley rat at 10 mg/kg, po; type: ADME, organism-based; set-up: dose 10 mg/kg, time < 24 hr, route oral; details: in vivo; in short: as §4
[11] = molecular target: T2, Prostaglandin G/H synthase 2 (Homo sapiens, UniProt P35354); assay: Inhibition of recombinant human N-terminal His-tagged COX2 expressed in baculovirus infected Sf21 insect cells assessed as decrease in PGE2 release using arachidonic acid as substrate preincubated for 15 mins followed by arachidonic acid addition measured after 5 mins
T2 sequence (P35354 whole entry): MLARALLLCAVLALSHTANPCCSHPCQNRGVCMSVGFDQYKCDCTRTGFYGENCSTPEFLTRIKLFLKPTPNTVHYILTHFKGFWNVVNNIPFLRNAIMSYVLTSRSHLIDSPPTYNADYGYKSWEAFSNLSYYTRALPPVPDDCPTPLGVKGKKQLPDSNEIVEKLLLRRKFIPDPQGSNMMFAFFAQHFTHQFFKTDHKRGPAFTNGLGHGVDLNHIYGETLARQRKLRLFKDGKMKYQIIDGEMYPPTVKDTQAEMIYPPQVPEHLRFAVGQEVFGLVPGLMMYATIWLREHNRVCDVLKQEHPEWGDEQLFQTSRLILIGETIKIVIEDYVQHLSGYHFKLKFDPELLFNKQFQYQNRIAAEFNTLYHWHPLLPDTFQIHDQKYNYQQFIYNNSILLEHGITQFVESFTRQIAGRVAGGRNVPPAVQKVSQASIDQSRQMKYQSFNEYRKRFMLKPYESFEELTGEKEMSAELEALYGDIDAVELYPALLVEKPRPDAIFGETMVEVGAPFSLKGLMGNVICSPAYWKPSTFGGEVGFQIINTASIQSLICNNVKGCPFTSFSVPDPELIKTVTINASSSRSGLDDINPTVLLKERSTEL

[12] = molecular target: T1, Prostaglandin E synthase; assay: Inhibition of recombinant human mPGES-1 expressed in CHO cells assessed as reduction in PGE2 formation using PGH2 a substrate preincubated for 10 mins followed by substrate addition measured after 1 min; type: cell-based
In short: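 mPGES-1 enzyme inhibition. % inhibition values are means of two experiments in duplicate. IC50 values were derived from graphs of at least two experiments in duplicate.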

[13] = Half life in Sprague-Dawley rat at 5 mg/kg, iv administered as single bolus dose; type: ADME, organism-based; details: in vivo; in short: as §3
[14] = molecular target: CYP2C9 (Homo sapiens, UniProt P11712); assay: Inhibition of CYP2C9 in human liver microsomes at 10 uM measured after 20 mins in presence of NADPH by LC/MS/MS analysis relative to control; type: ADME; in short: as §2
[15] = molecular target: Prostaglandin G/H synthase 1 (Homo sapiens, UniProt P23219); assay: Inhibition of COX1 in human U937 cells assessed as decrease in PGE2 release using arachidonic acid as substrate preincubated for 15 mins followed by arachidonic acid addition measured after 5 mins; type: cell-based
[16] = molecular target: CYP2C19 (Homo sapiens, UniProt P33261); assay: Inhibition of CYP2C19 in human liver microsomes at 10 uM measured after 40 mins in presence of NADPH by LC/MS/MS analysis relative to control; type: ADME; in short: as §2
[17] = Tmax in Sprague-Dawley rat at 10 mg/kg, po; type: ADME, organism-based; details: in vivo; in short: as §4

Cytochrome P450 2C19, sequence (P33261 whole entry, canonical isoform): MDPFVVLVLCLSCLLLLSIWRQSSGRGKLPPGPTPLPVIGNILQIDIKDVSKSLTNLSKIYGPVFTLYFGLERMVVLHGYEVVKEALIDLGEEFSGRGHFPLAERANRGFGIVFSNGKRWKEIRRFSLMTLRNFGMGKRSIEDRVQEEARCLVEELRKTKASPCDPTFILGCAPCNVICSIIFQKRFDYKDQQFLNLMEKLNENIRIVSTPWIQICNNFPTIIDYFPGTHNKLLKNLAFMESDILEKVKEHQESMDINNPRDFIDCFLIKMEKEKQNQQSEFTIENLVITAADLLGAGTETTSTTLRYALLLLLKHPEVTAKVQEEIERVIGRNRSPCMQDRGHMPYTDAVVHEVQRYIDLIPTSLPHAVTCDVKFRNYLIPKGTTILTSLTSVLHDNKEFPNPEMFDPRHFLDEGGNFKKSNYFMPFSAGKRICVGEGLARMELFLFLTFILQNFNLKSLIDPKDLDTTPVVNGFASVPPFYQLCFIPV
CYP2C19, sequence (P33261 whole entry): as the sequence (P33261 whole entry, canonical isoform) above
Cytochrome P450 2D6, sequence (P10635 whole entry): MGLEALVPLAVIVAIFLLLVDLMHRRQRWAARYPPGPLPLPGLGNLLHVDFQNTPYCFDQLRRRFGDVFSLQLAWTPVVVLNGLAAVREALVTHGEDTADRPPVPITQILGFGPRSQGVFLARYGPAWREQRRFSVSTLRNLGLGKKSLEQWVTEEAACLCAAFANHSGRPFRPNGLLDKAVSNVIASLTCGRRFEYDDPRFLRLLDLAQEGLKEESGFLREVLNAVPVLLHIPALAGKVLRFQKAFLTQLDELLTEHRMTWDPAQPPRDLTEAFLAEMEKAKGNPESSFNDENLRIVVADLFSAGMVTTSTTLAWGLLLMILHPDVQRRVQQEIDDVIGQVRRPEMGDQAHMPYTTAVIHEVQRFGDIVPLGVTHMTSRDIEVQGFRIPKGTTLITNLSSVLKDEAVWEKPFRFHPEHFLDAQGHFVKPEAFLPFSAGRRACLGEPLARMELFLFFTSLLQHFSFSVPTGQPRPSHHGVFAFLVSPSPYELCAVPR
Cytochrome P450 3A4, sequence (P08684 whole entry): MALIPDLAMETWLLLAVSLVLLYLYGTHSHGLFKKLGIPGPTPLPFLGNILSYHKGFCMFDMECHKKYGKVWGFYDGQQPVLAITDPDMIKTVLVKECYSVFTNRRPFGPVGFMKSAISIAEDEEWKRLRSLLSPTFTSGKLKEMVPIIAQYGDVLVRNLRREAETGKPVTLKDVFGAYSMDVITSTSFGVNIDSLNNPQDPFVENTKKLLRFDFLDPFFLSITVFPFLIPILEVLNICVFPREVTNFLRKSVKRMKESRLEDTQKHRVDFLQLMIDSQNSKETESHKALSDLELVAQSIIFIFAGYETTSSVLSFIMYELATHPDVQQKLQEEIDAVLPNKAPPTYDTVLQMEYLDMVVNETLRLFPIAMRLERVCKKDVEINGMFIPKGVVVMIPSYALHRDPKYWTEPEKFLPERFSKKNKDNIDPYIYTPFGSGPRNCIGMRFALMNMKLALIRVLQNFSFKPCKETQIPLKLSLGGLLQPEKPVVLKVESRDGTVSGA
Prostaglandin G/H synthase 1, sequence (P23219 whole entry): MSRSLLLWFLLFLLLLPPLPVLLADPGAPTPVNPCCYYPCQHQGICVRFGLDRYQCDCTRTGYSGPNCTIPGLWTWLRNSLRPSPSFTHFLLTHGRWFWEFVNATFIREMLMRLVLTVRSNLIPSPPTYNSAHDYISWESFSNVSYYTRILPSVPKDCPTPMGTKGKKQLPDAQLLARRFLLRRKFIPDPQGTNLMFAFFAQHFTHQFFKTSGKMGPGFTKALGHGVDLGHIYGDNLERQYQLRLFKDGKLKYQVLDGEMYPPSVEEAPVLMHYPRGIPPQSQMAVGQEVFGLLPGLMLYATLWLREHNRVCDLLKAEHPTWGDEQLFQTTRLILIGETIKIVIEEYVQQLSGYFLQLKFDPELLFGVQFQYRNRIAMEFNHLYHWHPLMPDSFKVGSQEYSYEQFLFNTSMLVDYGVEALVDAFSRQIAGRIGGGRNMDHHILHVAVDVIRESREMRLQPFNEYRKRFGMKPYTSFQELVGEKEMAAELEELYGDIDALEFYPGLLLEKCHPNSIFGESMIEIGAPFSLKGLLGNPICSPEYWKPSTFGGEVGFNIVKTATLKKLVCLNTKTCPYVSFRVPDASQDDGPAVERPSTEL
Cytochrome P450 2C9, sequence (P11712 whole entry): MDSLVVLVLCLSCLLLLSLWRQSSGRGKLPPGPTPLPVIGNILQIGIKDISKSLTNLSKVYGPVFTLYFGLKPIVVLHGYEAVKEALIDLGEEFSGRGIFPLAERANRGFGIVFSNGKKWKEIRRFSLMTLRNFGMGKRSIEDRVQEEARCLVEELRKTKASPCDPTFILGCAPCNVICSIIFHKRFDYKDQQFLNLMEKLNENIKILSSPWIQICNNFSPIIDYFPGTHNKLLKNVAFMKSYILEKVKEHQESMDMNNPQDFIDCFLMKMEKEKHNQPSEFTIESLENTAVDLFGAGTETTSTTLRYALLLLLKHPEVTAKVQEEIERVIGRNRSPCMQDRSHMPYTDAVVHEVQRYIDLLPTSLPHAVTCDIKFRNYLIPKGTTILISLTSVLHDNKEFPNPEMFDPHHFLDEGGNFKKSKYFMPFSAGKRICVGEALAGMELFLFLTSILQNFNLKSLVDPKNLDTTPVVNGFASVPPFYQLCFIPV
CYP2C9, sequence (P11712 whole entry): as above

SMILES | remaining at 1 h, 1 µM [1] | inhibition (INH) [2] | remaining at 1 h, 1 µM [3] | inhibition (INH) [4] | clearance [5] | inhibition (INH) [6] | bioavailability [7] | inhibition (INH) [8] | IC50 [9] | AUC(0-t) at 24 h [10] | IC50 [11] | IC50 [12] | half-life [13] | inhibition at 20 min, 10 µM [14] | IC50 [15] | inhibition at 40 min, 10 µM [16] | Tmax [17]
CC1(C)Oc2cc(-c3cccc(OC(F)(F)F)c3)ccc2-c2[nH]c(-c3c(F)cccc3Cl)nc21 | 84% | Not Active | 83% | Not Active | 0.218 L/h/kg | Not Active | 33% | Not Active | 0.84 µM | 12.6 µg·h/mL | > 10 µM | 0.0569 µM | 9.87 h | 45.4% | 6.75 µM | 27.2% | 4 h
CC1(C)Oc2cc(C#Cc3cc(Cl)ccc3F)ccc2-c2[nH]c(-c3c(F)cccc3Cl)nc21 | 76% | Not Active | 44% | Not Active | 0.668 L/h/kg | Not Active | 85% | Not Active | 0.839 µM | 12.4 µg·h/mL | 9.88 µM | 0.0363 µM | 5.5 h | 33.3% | 0.06 µM | 17 to 26% | 4 h
